This note sets out measurements from PubChem BioAssay AID493227 (Broad Institute, 2011).

Molecules are shown by their SMILES. Several values for one entry are separate records, joined by “and”; a condition that tells them apart may be missing. Equal entries are not always repeated. Activity calls are given as the source filed them.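 Rule for the calls: active = fitted curve reaches 40% activation at a dose no higher than the top dose validly tested; inconclusive = flat curve between 30 and 70% activation, or poor fit; inactive = the rest, including signal moving against the expected rise.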

Tested on in the first experiment: not listed separately
As to the kind of experiment: HIF pathway reporter activators – cell-based, luminescence, U2OS HRE-luc, dry powder, set 8, dose response (AID 493227). The settings on record: U2OS HRE-luciferase reporter, luminescence, HIF activation; at 38 µM (top of the series). The essentials: (§1)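 Assay system: U2OS 3×HRE-luciferase reporter cells; Input: 6,000 cells/well; Measured by: Steady-Glo luminescence; Times: cells plated 24 h before compound, then 24 h compound exposure; Buffer or medium: phenol red-free DMEM, 10% FBS; Doses: 8-point series in 3-fold steps.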
On to `O=C(NC1CCc2ccccc2C1)c1cc(-c2ccccc2)on1` (stereo not drawn), for which the activation was -11.6% (inactive).

`O=C(NCC1CCCCC1)c1cc(-c2ccccc2)on1`: the activation is 15.7% (inactive).

In the case of `O=C(c1cc(-c2ccccc2)on1)N1CCC(N2CCOCC2)CC1`, the activation is -9.31% (inactive).

With `O=C(c1cc(-c2ccccc2)on1)N1CCc2cccnc21`, the activation is -1.93% (inactive).

`O=C(Nc1cn2ccccc2n1)c1cc(-c2ccccc2)on1`: the activation was -5.39% (inactive).

For the compound `O=C(Nc1nc(-c2ccccc2)cs1)c1cc(-c2ccccc2)on1`, the activation is -11.1% (inactive).

For the compound `Oc1ccc(CN2CCc3ccccc3C2)c2cccnc12`, the activation is 99.2% (inactive).

Turning to `O=C(Nc1ccc2ccccc2n1)c1cc(-c2ccccc2)on1`, the activation was -20.3% (inactive).

Take `O=C(Nc1ncc2ccccc2n1)c1cc(-c2ccccc2)on1`: the activation is 8.54% (inactive).

Regarding `Cc1ccc(CNC(=O)c2cc(-c3ccccc3)on2)cc1`, the activation is -27% (inactive).

`O=C(Nc1nc2ccccc2s1)c1cc(-c2ccccc2)on1`: the activation is 9.05% (inactive).

For the compound `Cc1ccc(NC(=O)c2cc(-c3ccccc3)on2)cn1`, the activation was -3.16% (inactive).

With `O=C(Nc1nnc(-c2ccccc2)s1)c1cc(-c2ccccc2)on1`, the activation was 6.25% (inactive).

Regarding `O=C(Nc1ncc(-c2ccccc2)o1)c1cc(-c2ccccc2)on1`, the activation is -20.6% (inactive).

With `CN1CCN(C(=O)c2cc(-c3ccccc3)on2)CC1`, the activation was -33.9% (inactive).

Consider `O=C(c1cc(-c2ccccc2)on1)N1CCC(N2CCCC2)CC1`, for which the activation was -2.94% (inactive).

As for `c1ccc(-c2nnc(-c3ccccn3)nc2N2CCC(C3CCCCC3)C2)cc1` (stereo not drawn), the activation is 2190% (inactive).

As to `Cn1c(NC(=O)c2cc(-c3ccccc3)on2)nc2ccccc21`, the activation is 5.66% (inactive).

In the case of `O=C(c1cc(-c2ccccc2)on1)N1CCN(c2ccncc2)CC1`, the activation is -11.8% (inactive).

For the compound `O=C(Nc1cnc2ccccc2c1)c1cc(-c2ccccc2)on1`, the activation was 22.1% (inactive).

On to `O=C(c1cc(-c2ccccc2)on1)N1CCC(CO)CC1`, for which the activation is -18% (inactive).

Take `Cn1c(-c2ccccc2)cnc1NC(=O)c1cc(-c2ccccc2)on1`: the activation is 8.45% (inactive).

As to `Cc1ccccc1CNC(=O)c1cc(-c2ccccc2)on1`, the activation is 17.1% (inactive).

For the next experiment, the system named is U2OS HRE-luciferase reporter, luminescence, HIF activation. Described as above.
Conditions: not given
The essentials: as §1
Turning to `CCCCNC(=O)c1cc(-c2ccccc2)on1`, the AC40 is 3.17 µM.

For `CC1CN(Cc2ccc(O)c3ncccc23)CC(C)O1` (stereo not drawn), the AC40 is 36.6 µM.

For the compound `O=C(NCCCn1ccnc1)c1cc(-c2ccccc2)on1`, the AC40 is 4.16 µM.

In the case of `Oc1ccc(CN2CCC3CCCCC3C2)c2cccnc12` (stereo not drawn), the AC40 was 4.8 µM.

Turning to `Oc1ccc(CNC2CCc3ccccc32)c2cccnc12` (stereo not drawn), the AC40 was 13.9 µM.

As for `C[C@@H](Nc1nc(-c2ccccn2)nnc1-c1ccccc1)c1ccccc1`, the AC40 was 1.61 µM.

Consider `CN(C)CCNC(=O)c1cc(-c2ccccc2)on1`, for which the AC40 was > 38 µM (inactive).

In the case of `CC(C)(C)CCNc1nc(-c2ccccn2)nnc1-c1ccccc1`, the AC40 is 1.41 µM and 0.785 µM.

Regarding `O=C(NCc1ccccc1)c1cc(-c2ccccc2)on1`, the AC40 was > 38 µM (inactive).

For the compound `O=C(NCCN1CCOCC1)c1cc(-c2ccccc2)on1`, the AC40 was 8.1 µM.

On to `C[C@@H](Nc1nc(-c2ccccn2)nnc1-c1ccccc1)C1CCCCC1`, for which the AC40 is 1.88 µM.

`Cc1cccc(NC(=O)c2cc(-c3ccccc3)on2)n1`: the AC40 is > 38 µM (inactive).

As for `CN1CCN(c2nc(-c3ccccn3)nnc2-c2ccccc2)CC1`, the AC40 is 3.01 µM.

As for `Cc1ccc(CNc2nc(-c3ccccn3)nnc2-c2ccccc2)cc1C`, the AC40 is 0.364 µM.

In the case of `CN(C)c1nc(-c2ccccn2)nnc1-c1ccccc1`, the AC40 is 6.62 µM.

As for `COc1ccc(CNc2nc(-c3ccccn3)nnc2-c2ccccc2)cc1`, the AC40 is 0.782 µM.

With `O=C(NC1Cc2ccccc2C1)c1cc(-c2ccccc2)on1`, the AC40 was > 38 µM (inactive).

Turning to `C=CCNc1nc(-c2ccccn2)nnc1-c1ccccc1`, the AC40 was 1.3 µM.

For `Cc1cccc(CNC(=O)c2cc(-c3ccccc3)on2)c1`, the AC40 was > 38 µM (inactive).

For `Cc1cccc(CNc2nc(-c3ccccn3)nnc2-c2ccccc2)c1`, the AC40 is 2.09 µM.

Regarding `c1ccc(-c2cnc(Nc3nc(-c4ccccn4)nnc3-c3ccccc3)s2)cc1`, the AC40 was 10.7 µM.

With `Oc1ccc(CN2CCc3ccccc3C2)c2cccnc12`, the AC40 was 2.32 µM.

For the compound `N#CC1(c2ccccc2)CCN(Cc2ccc(O)c3ncccc23)CC1`, the AC40 is 14.5 µM.

On to `c1ccc(-c2ccc(CNc3nc(-c4ccccn4)nnc3-c3ccccc3)cc2)cc1`, for which the AC40 was 0.379 µM.

For the compound `Clc1cccc(CNc2nc(-c3ccccn3)nnc2-c2ccccc2)c1`, the AC40 is 0.826 µM.

Take `CC(Nc1nc(-c2ccccn2)nnc1-c1ccccc1)c1ccccc1` (stereo not drawn): the AC40 was 0.875 µM.

For the compound `c1ccc(-c2nnc(-c3ccccn3)nc2Nc2nc3ccccc3s2)cc1`, the AC40 was 2.87 µM.

`Cn1c(-c2ccccc2)cnc1Nc1nc(-c2ccccn2)nnc1-c1ccccc1`: the AC40 is 4.17 µM.

Take `OCCCNc1nc(-c2ccccn2)nnc1-c1ccccc1`: the AC40 is 7.76 µM.

In the case of `O=C(NCCCN1CCOCC1)c1cc(-c2ccccc2)on1`, the AC40 is 7.62 µM.

As for `c1ccc(-c2csc(Nc3nc(-c4ccccn4)nnc3-c3ccccc3)n2)cc1`, the AC40 was 13.9 µM.

Take `c1ccc(-c2nnc(-c3ccccn3)nc2N2CCN(c3ccncc3)CC2)cc1`: the AC40 was 2.35 µM.

Regarding `C[C@H](Nc1nc(-c2ccccn2)nnc1-c1ccccc1)C1CCCCC1`, the AC40 was 1.16 µM.

Take `O=C(NCC1CC1)c1cc(-c2ccccc2)on1`: the AC40 was 1.5 µM.

Turning to `O=C(NCCCO)c1cc(-c2ccccc2)on1`, the AC40 was 5.37 µM.

For `Oc1ccc(CN2CCC(Cc3ccccc3)CC2)c2cccnc12`, the AC40 is 11.1 µM.

In the case of `c1ccc(-c2nnc(-c3ccccn3)nc2NCC2CC2)cc1`, the AC40 is 2.77 µM.

For the compound `Oc1ccc(CNC2Cc3ccccc3C2)c2cccnc12`, the AC40 is 8.12 µM.

`c1ccc(-c2nnc(-c3ccccn3)nc2NCC2CCOCC2)cc1`: the AC40 is 5.01 µM.

Take `Cc1ccccc1CNc1nc(-c2ccccn2)nnc1-c1ccccc1`: the AC40 was 2.08 µM.

Consider `CC(C)(C)c1ccc(CNc2nc(-c3ccccn3)nnc2-c2ccccc2)cc1`, for which the AC40 was 0.393 µM.

On to `c1ccc(-c2nnc(Nc3nc(-c4ccccn4)nnc3-c3ccccc3)s2)cc1`, for which the AC40 is 0.582 µM.

For `c1ccc(-c2nnc(-c3ccccn3)nc2N2CCC(c3ccccc3)C2)cc1` (stereo not drawn), the AC40 was 0.509 µM.

With `c1ccc(CNc2nc(-c3ccccn3)nnc2-c2ccccc2)cc1`, the AC40 is 3.22 µM.

With `OCC1CCN(Cc2ccc(O)c3ncccc23)CC1`, the AC40 is 15.9 µM.

Regarding `c1ccc(-c2nnc(-c3ccccn3)nc2NCCc2ccccn2)cc1`, the AC40 is 3.14 µM.

Take `c1ccc(-c2nnc(-c3ccccn3)nc2NCCN2CCOCC2)cc1`: the AC40 was 1.96 µM.

As for `Cc1cccc(Nc2nc(-c3ccccn3)nnc2-c2ccccc2)n1`, the AC40 was 1.89 µM.

For `COc1ccccc1N1CCN(Cc2ccc(O)c3ncccc23)CC1`, the AC40 was 11.8 µM.

On to `c1ccc(-c2cccc(CNc3nc(-c4ccccn4)nnc3-c3ccccc3)c2)cc1`, for which the AC40 is 0.06 µM.

For `c1ccc(-c2nnc(-c3ccccn3)nc2NCc2cccnc2)cc1`, the AC40 was 3.73 µM.

Turning to `OCC1CCN(c2nc(-c3ccccn3)nnc2-c2ccccc2)CC1`, the AC40 was 12.1 µM.

Turning to `O=C(NCCN1CCCCC1)c1cc(-c2ccccc2)on1`, the AC40 was > 38 µM (inactive).

In the case of `c1ccc(-c2nnc(-c3ccccn3)nc2NCC2CCCCC2)cc1`, the AC40 is 1.28 µM.

As to `c1ccc(-c2nnc(-c3ccccn3)nc2NCCCN2CCOCC2)cc1`, the AC40 is 3.61 µM.

Consider `Cc1ccc(CNc2nc(-c3ccccn3)nnc2-c2ccccc2)cc1`, for which the AC40 is 1.28 µM.

`c1ccc(-c2nnc(-c3ccccn3)nc2N2CCC(N3CCOCC3)CC2)cc1`: the AC40 was 2.18 µM.

For the compound `CC(C)(C)CCNC(=O)c1cc(-c2ccccc2)on1`, the AC40 was 5.03 µM.

In the case of `O=C(NCCCCO)c1cc(-c2ccccc2)on1`, the AC40 is 1.65 µM.

Regarding `Cc1ccc(Nc2nc(-c3ccccn3)nnc2-c2ccccc2)cn1`, the AC40 is 3.28 µM.

`COc1cccc(CNc2nc(-c3ccccn3)nnc2-c2ccccc2)c1`: the AC40 is 1.31 µM.

With `CC(C)(C)OC(=O)N1CCN(Cc2ccc(O)c3ncccc23)CC1`, the AC40 was > 38 µM (inactive).

Regarding `c1ccc(CCNc2nc(-c3ccccn3)nnc2-c2ccccc2)cc1`, the AC40 is 1.35 µM.

In the case of `c1ccc(-c2nnc(-c3ccccn3)nc2Nc2cnc3ccccc3n2)cc1`, the AC40 is 3.83 µM.

In the case of `c1ccc(-c2nnc(-c3ccccn3)nc2NCc2ccccn2)cc1`, the AC40 was 8.01 µM.
